Test results from ChEMBL document CHEMBL3244385, “Antitumor anthracycline antibiotics. Structure-activity and structure-cardiotoxicity relationships of rubidazone analogues” (J Med Chem, 1978).

What was measured:
L1210 [1] = experiment: Inhibition of RNA synthesis in mouse L1210 cells; type: functional; details: read-out: ED50 (the source's name)
Calf thymus DNA = experiment: Binding affinity to calf thymus DNA assessed as change in melting temperature at 5 uM by spectrophotometer analysis; type: nucleic-acid assay; details: Bos taurus
Method in brief: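 Drug dissolved in Me2SO, diluted with buffer, then mixed with calf thymus DNA. Final mix: 0.01 M phosphate pH 7, 5×10^-5 M DNA, 5×10^-6 M drug, 10^-5 M EDTA, 5% Me2SO. Absorbance at 259 nm recorded every 30 s while heating at 18 °C/h. Tm is the midpoint of the corrected curve; the shift is taken against DNA alone.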

P388 [2] = experiment: In vivo antitumor activity against mouse P388 cells allografted in BDF/CDF mouse assessed as host survival time at 4 mg/kg, ip administered on days 1 to 9 relative to control; type: functional; details: route intraperitoneal
Method in brief: (§1)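 P-388 lymphocytic leukemia, 10⁶ cells injected ip into BDF or CDF mice on day 0; drug given ip daily on days 1-9 at the stated dose. Read-out T/C: average survival time of treated mice as percent of untreated controls. Assays run by NCI Drug Research and Development Program.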

P388 [3] = experiment: In vivo antitumor activity against mouse P388 cells allografted in BDF/CDF mouse assessed as host survival time at 0.125 mg/kg, ip administered on days 1 to 9 relative to control; type: functional; details: route intraperitoneal; method in brief: as §1
P388 [4] = experiment: In vivo antitumor activity against mouse P388 cells allografted in BDF/CDF mouse assessed as host survival time at 8 mg/kg, ip administered on days 1 to 9 relative to control; type: functional; details: route intraperitoneal; method in brief: as §1
P388 [5] = experiment: In vivo antitumor activity against mouse P388 cells allografted in BDF/CDF mouse assessed as host survival time at 16 mg/kg, ip administered on days 1 to 9 relative to control; type: functional; details: route intraperitoneal; method in brief: as §1
[6] = Dissociation constant, pKa of Ar-COOH group of the compound; type: physicochemical
P388 [7] = experiment: In vivo antitumor activity against mouse P388 cells allografted in BDF/CDF mouse assessed as host survival time at 0.25 mg/kg, ip administered on days 1 to 9 relative to control; type: functional; details: route intraperitoneal; method in brief: as §1
P388 [8] = experiment: In vivo antitumor activity against mouse P388 cells allografted in BDF/CDF mouse assessed as host survival time at 0.5 mg/kg, ip administered on days 1 to 9 relative to control; type: functional; details: route intraperitoneal; method in brief: as §1
Rattus norvegicus [9] = organism: Rattus norvegicus; experiment: Cardiotoxicity in rat ECG model; details: in vivo
Rattus norvegicus [10] = organism: Rattus norvegicus; experiment: Cardiotoxicity in rat ECG model relative to adriamycin; details: in vivo
L1210 [11] = experiment: Inhibition of DNA synthesis in mouse L1210 cells; type: functional; details: read-out: ED50 (the source's name)
[12] = Partition coefficient, log P of the compound; type: physicochemical; details: octanol/water
P388 [13] = experiment: In vivo antitumor activity against mouse P388 cells allografted in BDF/CDF mouse assessed as host survival time at 2 mg/kg, ip administered on days 1 to 9 relative to control; type: functional; details: route intraperitoneal; method in brief: as §1
P388 [14] = experiment: In vivo antitumor activity against mouse P388 cells allografted in BDF/CDF mouse assessed as host survival time at 1 mg/kg, ip administered on days 1 to 9 relative to control; type: functional; details: route intraperitoneal; method in brief: as §1
[15] = Half life in 0.01 M phosphate buffer at 10 uM at pH 7.4 at 50 degC; type: physicochemical
Method in brief: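 Drug at 1×10^-5 M in 0.01 M phosphate, pH 7.4, 50 °C, no DNA. Absorbance followed continuously for 3 h at a drug-specific wavelength (345 or 259 nm). Buffer baseline subtracted. Data fit to A = ΣA0 + c·e^(-kt), with ΣA0 the absorbance of daunorubicin plus the […], and t1/2 derived from the fit.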

[16] = Drug metabolism in 0.01 M phosphate buffer assessed as hydrolysis rate after 3 hrs at 50 degC

SMILES	EC50 (L1210 [1]) [nM]	ΔTm (Calf thymus DNA) [°C]	T/C (P388 [2]) [%]	T/C (P388 [3]) [%]	T/C (P388 [4]) [%]	T/C (P388 [5]) [%]	pKa [6]	T/C (P388 [7]) [%]	T/C (P388 [8]) [%]	MCCD (Rattus norvegicus [9])	Ratio (Rattus norvegicus [10])	EC50 (L1210 [11]) [nM]	logP [12]	T/C (P388 [13]) [%]	T/C (P388 [14]) [%]	half-life at 10 µM [15] [min]	Drug metabolism [16]
CCc1ccc(C(=O)N/N=C(\C)[C@]2(O)Cc3c(O)c4c(c(O)c3[C@@H](O[C@H]3C[C@H](N)[C@H](O)[C@H](C)O3)C2)C(=O)c2c(OC)cccc2C4=O)cc1.Cl	1100	10.5	175	111	93	68	4.35	139	148	20 mg/kg	1.5	2600	2.06	175	154	–	–
COc1cccc2c1C(=O)c1c(O)c3c(c(O)c1C2=O)C[C@@](O)(/C(C)=N/NC(=O)c1ccc(Cl)c(Cl)c1)C[C@@H]3O[C@H]1C[C@H](N)[C@H](O)[C@H](C)O1.Cl	1700	11	163	117	81	54	3.62	137	157	40 mg/kg	2.8	2100	2.46	175	166	–	–
COc1cccc2c1C(=O)c1c(O)c3c(c(O)c1C2=O)C[C@@](O)(/C(C)=N/NC(=O)c1ccc(N(C)C)cc1)C[C@@H]3O[C@H]1C[C@H](N)[C@H](O)[C@H](C)O1.Cl	2500	10.7	172	94	136	89	4.97	111	154	12 mg/kg	0.8	2600	1.22	181	154	554	–
COc1cccc2c1C(=O)c1c(O)c3c(c(O)c1C2=O)C[C@@](O)(/C(CO)=N/NC(=O)c1ccc(Cl)c(Cl)c1)C[C@@H]3O[C@H]1C[C@H](N)[C@H](O)[C@H](C)O1.Cl	3600	5.3	202	116	109	72	3.62	125	143	20 mg/kg	1.4	6600	1.94	154	172	–	–
CCCCOc1ccc(C(=O)N/N=C(\C)[C@]2(O)Cc3c(O)c4c(c(O)c3[C@@H](O[C@H]3C[C@H](N)[C@H](O)[C@H](C)O3)C2)C(=O)c2c(OC)cccc2C4=O)cc1.Cl	1400	10.2	127	115	72	54	4.23	143	151	>= 48 mg kg-1	>= 3.4	3200	2.65	179	152	–	–
COc1cccc2c1C(=O)c1c(O)c3c(c(O)c1C2=O)C[C@@](O)(/C(C)=N/NC(=O)c1ccccc1)C[C@@H]3O[C@H]1C[C@H](N)[C@H](O)[C@H](C)O1.Cl [ZORUBICIN HYDROCHLORIDE]	1200	11.7	192	–	164	112	4.19	133	140	24 mg/kg	1.8	2200	1.04	170	152	324	–
COc1cccc2c1C(=O)c1c(O)c3c(c(O)c1C2=O)C[C@@](O)(/C(C)=N/NC(=O)c1ccc(Cl)cc1)C[C@@H]3O[C@H]1C[C@H](N)[C@H](O)[C@H](C)O1.Cl	1000	11.4	211	110	109	63	4.03	145	139	48 mg/kg	3.5	1900	1.75	163	145	37	metabolite_detected
COc1cccc2c1C(=O)c1c(O)c3c(c(O)c1C2=O)C[C@@](O)(/C(C)=N/NC(=O)c1ccc(O)cc1)C[C@@H]3O[C@H]1C[C@H](N)[C@H](O)[C@H](C)O1.Cl	1900	11.5	161	115	181	111	4.52	111	157	20 mg/kg	1.5	3600	0.37	160	145	–	–
COc1cccc2c1C(=O)c1c(O)c3c(c(O)c1C2=O)C[C@@](O)(/C(C)=N/NC(=O)c1ccc(-c2ccccc2)cc1)C[C@@H]3O[C@H]1C[C@H](N)[C@H](O)[C@H](C)O1.Cl	1000	10.3	190	107	98	63	3.97	134	138	40 mg/kg	2.8	1900	3	163	157	–	–
